Data set [1] has as its target Voltage-gated inwardly rectifying potassium channel KCNH2 (Homo sapiens, UniProt Q12809). The data set can be described thus: Inhibition of human ERG assessed as reduction in channel tail current by plate-based planar patch clamp assay. On the technique in general: In patch-clamp work, channel activity is measured electrically.
A short description of data set [2]: Solubility of compound in aqueous phosphate buffer at pH 7.4 after 24 hrs at 25 degC. The format is physicochemical.
The nature of data set [3]: Intrinsic clearance in human liver microsomes. In kind it is ADME, Microsome. The following applies: read-out: CLH. The method in brief:
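Metabolic turnover rate in human microsomes, compound added from DMSO stock; reported in μL/min/mg.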
In general terms: Microsomes from liver hold many membrane-bound enzymes, among them those of drug oxidation.

A short description of data set [4]: Lipophilicity, logP of the compound by 19F NMR-based method. The following applies: octanol/water.
Data set [5] can be described thus: Intrinsic clearance in rat hepatocytes assessed per million cells. In kind it is ADME, cell-based, Hepatocyte. To be noted: read-out: CLH. The method in brief:
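Isolated rat hepatocytes diluted to 1x10⁶ cells/mL, compound added from DMSO stock; metabolism rate expressed as μL/min/10⁶ cells.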

Data set [6] in a line: Fraction unbound in 10% human plasma by equilibrium dialysis. The format is ADME, cell-free. An outline of the steps: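 Equilibrium dialysis in 10% human plasma, compound added from DMSO stock; fraction unbound determined.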
(In equilibrium dialysis free small molecules cross a membrane that holds back macromolecules.)

Data set [7] is described as follows: Lipophilicity, logD of the compound at 7.4 by the shake flask method. The format is physicochemical. To be noted: octanol/water, pH 7.4. The method in brief:
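Shake-flask partitioning at pH 7.4 (routine AstraZeneca method); concentrations determined by UV detection.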

A word on the pIC50: it is the IC50 on a negative log10 scale, so that one unit is a factor of ten. In general, solubility refers to how much of the substance goes into solution per volume. Read a low solubility as little dissolved substance. The term logP denotes a log measure of how a compound divides between an organic and an aqueous phase. A lower logP goes with lower lipophilicity. One may read the fraction unbound as the share of the substance not bound to proteins or other matrix. What is called logD is the decadic logarithm of the distribution of all forms, ionised or not, between an organic phase and buffer at a given pH.

Each structure is given as a SMILES string. pIC50: −log10 of the molar value.

Sequence of Voltage-gated inwardly rectifying potassium channel KCNH2 (Q12809 whole entry): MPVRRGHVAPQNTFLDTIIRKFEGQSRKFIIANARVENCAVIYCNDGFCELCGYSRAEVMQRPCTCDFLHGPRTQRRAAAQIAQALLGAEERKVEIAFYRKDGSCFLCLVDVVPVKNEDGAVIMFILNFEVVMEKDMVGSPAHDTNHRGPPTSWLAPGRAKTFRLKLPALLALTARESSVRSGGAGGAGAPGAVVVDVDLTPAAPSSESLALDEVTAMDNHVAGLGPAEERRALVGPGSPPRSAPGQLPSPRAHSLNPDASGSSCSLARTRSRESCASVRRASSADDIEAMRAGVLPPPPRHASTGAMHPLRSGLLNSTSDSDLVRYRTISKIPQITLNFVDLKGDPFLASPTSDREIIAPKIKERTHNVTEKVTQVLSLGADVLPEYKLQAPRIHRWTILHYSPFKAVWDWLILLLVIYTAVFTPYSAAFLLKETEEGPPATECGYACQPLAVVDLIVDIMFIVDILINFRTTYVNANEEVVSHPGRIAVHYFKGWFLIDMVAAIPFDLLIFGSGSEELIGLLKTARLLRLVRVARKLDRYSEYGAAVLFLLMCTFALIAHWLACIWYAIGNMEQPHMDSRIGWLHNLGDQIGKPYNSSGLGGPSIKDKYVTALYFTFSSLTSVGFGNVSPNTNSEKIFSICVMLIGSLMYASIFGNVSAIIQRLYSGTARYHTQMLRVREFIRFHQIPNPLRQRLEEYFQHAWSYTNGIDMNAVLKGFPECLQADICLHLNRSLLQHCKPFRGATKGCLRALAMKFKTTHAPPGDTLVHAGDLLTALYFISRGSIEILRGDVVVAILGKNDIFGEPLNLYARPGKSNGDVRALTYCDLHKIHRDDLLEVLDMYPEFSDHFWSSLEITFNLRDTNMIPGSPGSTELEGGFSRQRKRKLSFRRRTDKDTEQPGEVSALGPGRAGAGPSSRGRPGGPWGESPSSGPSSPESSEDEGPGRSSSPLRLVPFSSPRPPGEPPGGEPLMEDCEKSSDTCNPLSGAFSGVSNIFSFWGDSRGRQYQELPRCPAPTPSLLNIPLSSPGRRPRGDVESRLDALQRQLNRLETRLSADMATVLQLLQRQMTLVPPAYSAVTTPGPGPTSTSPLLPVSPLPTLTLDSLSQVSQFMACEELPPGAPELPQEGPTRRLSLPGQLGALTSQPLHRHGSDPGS

With `CCCCCOc1cccc(CCNCC(=O)N(C)C)c1.Cl`, the pIC50 in data set [1] is 5.74. In data set [2], this compound gave a solubility at 24 h of 779 µM.
For the compound `CCCCOc1cccc(CCNCC(=O)N(C)C)c1.Cl`, the pIC50 in data set [1] was 5.03. In data set [2], this compound had a solubility at 24 h of 782 µM.
In the case of `CN(C)C(=O)CNCCc1cccc(OCCCC(C)(F)F)c1.Cl`, in data set [3], the microsomal CLint was 7 µL/min/mg. In addition, the pIC50 in data set [1] is 5.12. The solubility at 24 h in data set [2] worked out at 1000 µM.
In data set [4], `CN(C)C(=O)CNCCc1cccc(OCC(F)(F)C(C)(F)F)c1` showed a logP of 1.6.
On the same count and under the same terms, then `CN(C)C(=O)CNCCc1cccc(OCCC(C)(F)F)c1`, with 1.1.
Compound `CN(C)C(=O)CNCCc1cccc(OCC(F)(F)C(F)(F)C(F)(F)F)c1` gave a logP in data set [4] of 2.5.
Consider `OCCC(F)(F)CC(F)(F)F`, for which the logP in data set [4] turned out to be 1.12.
Compound `OCCCC(F)CF` (stereo not given) came in with a logP in data set [4] of 0.11.
Consider `CCCC(O)CF` (stereo not given), for which, in data set [4], the log partition coefficient (logP) was determined as 0.74.
On the same count and under the same terms, then `CCC(F)(F)C(C)O` (stereo not given), with 1.04; and `OCCC(F)CC(F)(F)F` (stereo not given), with 0.84; and `FC(F)(F)CCOc1ccc2[nH]ccc2c1`, with 2.8.
Same read-out and setting: the result for `CC(F)(F)COc1ccc2[nH]ccc2c1` reads 2.7; that for `OCCCF`, -0.26; that for `OCCCCF`, 0.09.
The same measure, in the same setting: then `CCCC(F)(F)CO`, with 1.25; and `OCCCC(F)C(F)F` (stereo not given), with 0.52; and `OCC(F)F`, with -0.29.
On to `CC(F)[C@H](F)CCc1c[nH]c2ccccc12` (stereo not given in full), for which, in data set [4], the logP was found to be 2.8.
`CN(C)C(=O)CNCCc1cccc(OCCCC(F)(F)F)c1.Cl`: the hepatocyte CLint in data set [5] stood at 52 µL/min/1e6 cells. Also, the microsomal CLint in data set [3] was < 3 µL/min/mg. In data set [2], the concentration in solution (solubility at 24 h) came to 900 µM. Further, the fraction unbound in data set [6] stood at 0.47. Moreover, the pH-dependent lipophilicity (logD) in data set [7] was 1.9.
In data set [4], `OCCC(F)C(F)F` (stereo not given) came in with a logP of 0.29.
Still for that read-out and setting: then `OCCCC(F)F`, with 0.29; and `CCC(F)(F)CCO`, with 0.92; and `FCC(F)[C@H](F)Cc1c[nH]c2ccccc12` (stereo not given in full), with 2.7.
The same measure, in the same setting: the result for `CCC(F)CCO` (stereo not given) reads 0.75; that for `OCCC(F)F`, 0.04.
`CC(F)(F)CCO` yielded a logP in data set [4] of 0.34.
The same measure, in the same setting: the result for `CC(O)CCCF` (stereo not given) reads 0.42; that for `CCCCc1c[nH]c2ccccc12`, 3.7.
The same measure, in the same setting: the result for `CCC(F)(F)CO` reads 0.67; that for `OCC(F)(F)C(F)(F)C(F)(F)C(F)F`, 1.89.
Still for that read-out and setting: then `OCCC(F)(F)C(F)F`, with 0.66; and `CC(F)(F)C(F)(F)CO`, with 0.87; and `OCC(F)(F)C(F)C(F)(F)F` (stereo not given), with 1.53.
The compound `OCCCC(F)(F)CF` showed a logP in data set [4] of 0.58.
On the same count and under the same terms, the result for `OCCCC(F)C(F)(F)F` (stereo not given) reads 1.22; that for `FC(F)CCOc1ccc2[nH]ccc2c1`, 2.6; that for `OCCC(F)CF` (stereo not given), -0.12.
Compound `CC(O)CCC(F)F` (stereo not given) gave a lipophilicity (logP) in data set [4] of 0.64.
On the same count and under the same terms, then `CC(=O)N1CCC[C@H]1C(=O)OCC(F)F`, with 0.02; and `OCCC(F)(F)CF`, with 0.27.
`CCCC(O)C(F)F` (stereo not given) yielded a logP in data set [4] of 1.14.
On the same count and under the same terms, the result for `OCCC(F)(F)C(F)(F)C(F)(F)F` reads 2.1.
Take `CN(C)C(=O)CNCCc1cccc(OCCCCC(F)(F)F)c1.Cl`: the hepatocyte CLint in data set [5] turned out to be 105 µL/min/1e6 cells. For the same compound, the microsomal CLint in data set [3] was 10 µL/min/mg. Further, in data set [1], the negative-log IC50 (pIC50) is 5.02. For the same compound, in data set [2], the solubility at 24 h was > 1000 µM. The same compound showed a fraction unbound in data set [6] of 0.28. For the same compound, the log distribution coefficient (logD) in data set [7] amounted to 2.3.
`OCC(F)CC(F)(F)F` (stereo not given) displayed a logP in data set [4] of 0.6.
The same measure, in the same setting: the result for `FCC(F)COc1ccc2[nH]ccc2c1` (stereo not given) reads 2.3; that for `CCC(F)CO` (stereo not given), 0.26; that for `FCCCOc1ccc2[nH]ccc2c1`, 2.5.
With `CN(C)C(=O)CNCCc1cccc(OCCCC(F)(F)CF)c1.Cl`, the hepatocyte CLint in data set [5] turned out to be 34 µL/min/1e6 cells. For the same compound, the microsomal CLint in data set [3] was < 3 µL/min/mg. Besides, in data set [1], the pIC50 was 4.82. The compound further registered a solubility at 24 h in data set [2] of 870 µM. In data set [6], this compound had a fraction unbound of 0.47. This compound also returned a logD in data set [7] of 1.6.
The compound `OCC(F)(F)CC(F)(F)F` showed a logP in data set [4] of 1.04.
In data set [4], `CCOC(=O)[C@@H]1CCCN1C(C)=O` gave a logP of 0.
In data set [4], `OCCCCC(F)F` displayed a logP of 0.66.
The same measure, in the same setting: then `CCCOc1ccc2[nH]ccc2c1`, with 2.9; and `CC[C@H](F)[C@H](C)O` (racemic), with 0.68; and `CC[C@@H](F)[C@H](C)O` (racemic), with 0.68.
The same measure, in the same setting: the result for `CCCCOc1cccc(CCNCC(=O)N(C)C)c1` [EVENAMIDE] reads 1.8.
Regarding `OCC(F)(F)F` [TRIFLUOROETHANOL], the logP in data set [4] was 0.36.

The values above are taken from ChEMBL document CHEMBL4376873, “Systematic Investigation of Lipophilicity Modulation by Aliphatic Fluorination Motifs” (J Med Chem, 2020).
